SMARCA2 act: SMARCA2 function activation, primary screen; MG213 cells, MMTV-luciferase reporter, dexamethasone, overnight; activation, % at 9.1 µM; actives 1% (n = 370,000); AID 652017; in the data active means activation above about 7.8%;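 further: 0% = vehicle wells and 100% = reference activator wells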
ASAP1 inh: blocks human ASAP1-stimulated Arf1 GTP hydrolysis. Q9ULH1. GDP FP detection. inhibition, % at 16.5 µM. actives 0.19% (n = 360,000). AID 624377; in the data active means inhibition above about 25%;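 further: 0% = vehicle with enzyme and substrate and 100% = no enzyme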
Target sequence (Q9ULH1 325-724 limits assumed): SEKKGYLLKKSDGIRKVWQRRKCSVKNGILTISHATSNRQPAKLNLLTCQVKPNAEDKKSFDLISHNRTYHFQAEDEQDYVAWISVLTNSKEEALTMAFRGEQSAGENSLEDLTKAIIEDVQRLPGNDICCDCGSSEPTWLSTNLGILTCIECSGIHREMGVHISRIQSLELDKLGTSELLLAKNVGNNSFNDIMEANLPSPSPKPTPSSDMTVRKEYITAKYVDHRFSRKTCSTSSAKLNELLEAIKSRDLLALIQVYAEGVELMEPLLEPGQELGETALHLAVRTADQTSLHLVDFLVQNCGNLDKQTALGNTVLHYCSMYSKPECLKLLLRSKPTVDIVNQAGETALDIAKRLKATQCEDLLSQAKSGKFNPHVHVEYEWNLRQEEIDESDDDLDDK
ARFGAP1 inhibitor: rat ARFGAP1 inhibition; Q62848; AID 651572; actives 0.26% (n = 360,000); inhibition, % at 16.5 µM; Arfgap1-stimulated ARF1 GTP hydrolysis, GDP FP detection;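 active means inhibition above a per-plate limit, mean inhibition of low control wells plus 3 SD, cut at about 25% in these data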;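 further: 0% = DMSO wells with enzyme and 100% = wells lacking Arfgap1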
Target sequence (Q62848 1-136 limits assumed): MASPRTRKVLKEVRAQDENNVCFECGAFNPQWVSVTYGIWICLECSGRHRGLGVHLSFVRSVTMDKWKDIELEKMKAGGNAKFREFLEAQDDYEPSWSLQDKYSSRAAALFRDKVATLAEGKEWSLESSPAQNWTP
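Material: rat Arfgap1 GAP domain (His6, aa 1-136), purified enzyme. Also added: human ARF1(Δ1-17)-GTP substrate. Compound dosing: 16.5 µM single point, 1.26% DMSO. Timing: enzyme reaction 120 min at 25 °C after 20 min preincubation. Signal: GDP detection by fluorescence polarization. Read-out basis: percent inhibition of GAP-stimulated GDP formation, scaled between DMSO and no-Arfgap1 medians.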
esBAF inh: SWI/SNF esBAF complex inhibition; mouse ES cells, Bmi1-luciferase knock-in reporter, 24 h; 100% = twice the neutral-well signal; reporter increase, % at 12.5 µM; actives 2% (n = 350,000); AID 602393; in the data active means activation above about 40%; inconclusive means no clear call, values can overlap the other calls;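 further: 0% = median of the plate's neutral control wells and 100% = double that signal; a rise in the Bmi1 reporter signal indicates esBAF inhibition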
SMARCA2 act conf: SMARCA2 activation, confirmation screen. shares compounds with SMARCA2 act. MG213 cells, MMTV-luciferase with dexamethasone, luminescence, overnight; MG213 cells expressing E1A, Rb sequestered; DMSO wells 0%, reference activator 100%. activation, % at 9.1 µM. actives 30% (n = 3,500). AID 652260;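 active means activation above its plate's cutoff, the mean activation of tested wells plus 3 SD, cut at about 7.9% in these data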
GAL4-VP16 Luc: activates GAL4-VP16 luciferase, flagging SMARCA2 activator hits; actives 41% (n = 3,500); activation, % at 9.1 µM; shares compounds with SMARCA2 act; HEK293 GAL4-VP16 pG5luc reporter, luciferase luminescence; scaled: DMSO wells 0%, SAHA wells 100%;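 active means activation above the solvent-only control well mean plus 3 SD, averaged across control plates, cut at about 5.2% in these data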
* = called active by the depositor; ? = inconclusive; nt = no result given. In the library only some 2.6% were active in any assay of this set; here they are far more common.

SMILES | SMARCA2 act | ASAP1 inh | ARFGAP1 inhibitor | esBAF inh | SMARCA2 act conf | GAL4-VP16 Luc
COc1ccc(NC(=O)c2ccc(OC(F)F)cc2)cc1Cl | 1 | -3 | 5 | nt | nt | nt
Cc1nc(/C=C/c2ccccc2)cc(/C=C/c2ccccc2)n1 | -1 | -1 | 15 | 35 | nt | nt
COc1ccc(S(=O)(=O)N[C@H]2C=C[C@H](CC(=O)N3CCC(Cc4ccccc4)CC3)O[C@@H]2CO)cc1 | nt | nt | nt | -6 | nt | nt
CC(=O)C1=C(S(=O)(=O)c2ccc(C)cc2)CS(=O)(=O)C1 | 9.1* | 2 | 6 | nt | 15* | 2
COc1cc(/C=C/c2ccc3cccc(O)c3n2)cc(Br)c1OC | 8.4* | -1 | -7 | 66* | -13 | 34*
O=C(/C=C/c1ccco1)Nc1cccnc1Cl | 9.3* | -10 | -12 | 11 | 6 | 6.8*
O=C(C[C@H]1C[C@H]2c3cc(NC(=O)Nc4ccc(C(F)(F)F)cc4)ccc3O[C@H]2[C@@H](CO)O1)NCc1ccc2c(c1)OCO2 | nt | nt | nt | -6 | nt | nt
S=c1[nH]ncn1/N=C/c1ccc(N2CCOCC2)cc1 | 9.2* | 7 | 10 | ? | 9.2* | 11*
COc1cccc(-c2cnc(C(O)c3ccccc3)[nH]2)c1 (stereo not drawn) | 9.2* | 4 | -11 | 19 | -2 | 8.7*
C[C@H](CO)N1C[C@H](C)[C@@H](CN(C)C(=O)c2cccnc2)Oc2cc(C#CC3(O)CCCC3)ccc2S1(=O)=O | nt | nt | nt | 6 | nt | nt
COc1ccc(C)cc1NC(=O)c1ccccc1NS(=O)(=O)c1cccc2cccnc12 | 8.1* | -1 | -11 | 0 | -3 | -1
CC(=O)N1[C@@H]2c3ccc(C4=CCCC4)c(=O)n3C[C@H]1[C@H](CO)[C@H]2C(=O)N[C@@H](C)c1ccccc1 | nt | nt | nt | -5 | nt | nt
CCOC(=O)c1c(NC(=O)COC(=O)CCCOc2ccc(OC)cc2)sc(C(=O)N(C)C)c1C | 8.3* | -21 | 2 | -6 | -1 | 0
CCCC(=O)Nc1ccc2c(c1)C(=O)N(C)C[C@H](OC)[C@@H](C)CN(Cc1ccccn1)[C@H](C)CO2 | nt | nt | nt | -4 | nt | nt
C[C@H](CO)N1C[C@H](C)[C@H](CN(C)C(=O)CCCN(C)C)OCCCC[C@H](C)Oc2ccc(NC(=O)CCC(F)(F)F)cc2C1=O | nt | nt | nt | -3 | nt | nt
COc1ccc(NC(=O)c2ccc(NCC3CCCO3)c([N+](=O)[O-])c2)cc1 (stereo not drawn) | 0 | 13 | 2 | nt | nt | nt
Cc1noc(C)c1NC(=O)N(C)C[C@H]1Oc2ccc(NC(=O)c3ccncc3)cc2CC(=O)N([C@H](C)CO)C[C@H]1C | nt | nt | nt | 1 | nt | nt
COc1nc(C)nc2c1sc1nc3c(cc12)COC(C)(C)C3 | 10* | -3 | 12 | 26 | 4 | 13*
Cc1c(C)n(CCc2ccccc2)c2ncnc(NCCO)c12 | 10* | 12 | 18 | 76* | 8.4* | 10*
C[C@@H]1CN([C@H](C)CO)C(=O)c2cc(Br)cnc2O[C@H]1CN(C)Cc1ccncc1 | nt | nt | nt | 2 | nt | nt
CC(C)C(=O)Nc1cccc(NC(=O)c2ccc(Cl)cc2Cl)c1 | 8.5* | -10 | -1 | nt | 0 | 3
C[C@H]1CCCCO[C@@H](CN(C)C(=O)Cc2ccccc2)[C@@H](C)CN([C@@H](C)CO)C(=O)c2cc(NS(=O)(=O)c3ccc(F)cc3)ccc2O1 | nt | nt | nt | 15 | nt | nt
CC(=O)c1sc(NC(=O)c2ccc(C(C)(C)C)cc2)nc1C | 8.2* | -11 | -5 | -8 | 8.0* | 18*
O=C(Nc1ccccc1F)c1ccc2sc([C@@H]3O[C@H](CO)[C@H](O)[C@H](O)[C@H]3O)nc2c1 | 1 | -8 | -8 | 28 | nt | nt
Oc1cccc(/C=C/c2ccc3cccc(O)c3n2)c1 | 3 | 21 | 11 | 5 | nt | nt
SMILES | SMARCA2 act | ASAP1 inh | ARFGAP1 inhibitor | esBAF inh | SMARCA2 act conf | GAL4-VP16 Luc
O=C(NN=C1CCN(Cc2ccccc2)CC1)c1ccccc1O | -3 | -12 | -3 | nt | nt | nt
CN(C)CCCNC(=O)[C@@H]1[C@@H](CO)[C@@H]2Cn3c(ccc(-c4ccccc4)c3=O)[C@H]1N2C(=O)CC1CC1 | nt | nt | nt | 6 | nt | nt
Cc1nn(-c2ccccc2)c(Cl)c1/C=N/Nc1ccc(Cl)c(C(=O)O)c1 | 8.9* | 4 | -9 | nt | 9.4* | 14*
COc1nc(N=C(N)N)nc2ccc(C)cc12 | 8.8* | -4 | 5 | nt | 43* | 2
C[C@H](O)[C@@H]1CN2CCc3c([nH]c4cccc(-c5ccccc5)c34)[C@@H]2C[C@@H]1N(C)C(=O)C1CCCCC1 | 9.7* | nt | nt | nt | -3 | 0
O=C(N=Nc1c(O)[nH]c2ccc(Br)cc12)c1ccccc1-n1cccc1 | -3 | 6 | 8 | 10 | nt | nt
Cc1ccc(S(=O)(=O)CCc2nnc(NC(=O)c3cccs3)s2)cc1 | 0 | 9 | 11 | nt | nt | nt
Nc1cc(=O)[nH]c(SCc2nnnn2-c2ccc(Cl)cc2)n1 | 9.4* | 7 | 8 | -7 | 3 | 0
O=C(C[C@@H]1C=C[C@@H](NC(=O)c2cccnc2)[C@H](CO)O1)NCc1ccc(Cl)c(Cl)c1 | nt | nt | nt | 2 | nt | nt
C[C@@H]1CN([C@@H](C)CO)C(=O)Cc2cc(NS(=O)(=O)c3cccs3)ccc2O[C@@H]1CN(C)C | nt | nt | nt | 1 | nt | nt
Cc1cc(/C(N)=N/OC(=O)c2cccc(Cl)c2)no1 | 13* | 4 | -7 | nt | 4 | 1
Cc1noc(C)c1S(=O)(=O)Nc1ccc2c(c1)C(=O)N([C@@H](C)CO)C[C@H](C)[C@H](CN(C)C(=O)Nc1cccc3ccccc13)O2 | nt | nt | nt | -2 | nt | nt
O=C(O)c1cc(N/N=C2/CC(c3ccccc3)Oc3ccccc32)ccc1Cl (stereo not drawn) | 10* | -3 | -11 | nt | 3 | 2
COc1ccc(/C=C/C(=O)c2c(C)nc3ccccn23)cc1 | 9.7* | 13 | 12 | 69* | 6 | 10*
CCC(=O)Nc1ccc2c(c1)C(=O)N(C)C[C@@H](OC)[C@H](C)CN(CCc1ccccc1)[C@@H](C)CO2 | nt | nt | nt | 2 | nt | nt
CCc1c(O)nc(SCC(=O)NC(C)(C)C)n(-c2ccccc2)c1=O | 8.1* | 2 | 3 | -1 | -3 | 2
Cc1occc1-c1nc(-c2ccncc2)no1 | 0 | -1 | 3 | 18 | nt | nt
COc1ccc2[nH]c3c(=S)nc[nH]c3c2c1 | 9.7* | 4 | 13 | nt | 6 | 3
Oc1ccc2ccccc2c1CNc1ccccc1 | -1 | -5 | 2 | 12 | nt | nt
C[C@H]1CN([C@@H](C)CO)C(=O)c2cc(Br)cnc2O[C@H]1CN(C)C(=O)c1ccc(F)cc1 | nt | nt | nt | -4 | nt | nt
COc1cc(C2Nc3ccccc3C(=O)N2c2ccc(Cl)cc2)c(Cl)cc1OCC(=O)O (stereo not drawn) | 10* | 13 | 5 | nt | 12* | 9.5*
COCC(=O)N1C[C@@H]2[C@H](c3ccccc31)[C@@H](CO)N2C(=O)c1ccncc1 | nt | nt | nt | 0 | nt | nt
CN1c2ccc(Br)cc2[C@H]2[C@H](CCN2S(=O)(=O)c2ccccc2F)[C@H]1CO | nt | nt | nt | 3 | nt | nt
O=C(Nc1ccccc1)c1ccc(NCC2CCCO2)c([N+](=O)[O-])c1 (stereo not drawn) | 8.8* | 1 | -8 | nt | 2 | 4
CC(C)NC(=O)N(C)C[C@H]1Oc2cc(C3=CCCC3)ccc2S(=O)(=O)N([C@@H](C)CO)C[C@H]1C | nt | nt | nt | -4 | nt | nt
O=C(NNC(=S)Nc1ccc(F)cc1F)c1ccco1 | 12* | 9 | 5 | 13 | 8.6* | 3

Compound activity deposited in PubChem by several laboratories.
